Converted amounts (≈) assume the structure as drawn.
Columns and labels:
Mus musculus [1] = experiment: Toxicity in female BDF1 mouse allografted with mouse L1210 cells assessed as animal survival at 100 mg/kg, ip administered daily for 9 days as Klucel suspension starting 24 hrs after tumor inoculation measured on fifth day; format: organism-based; parameters: dose 100 mg/kg, route intraperitoneal; details: in vivo
How it was run: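 Female BDF1 mice bearing ip ascitic L1210 inoculum got nine daily ip doses in a Klucel suspension, starting 24 h after tumor inoculation. Toxicity was scored as toxicity-day survivors out of the group, recorded on the fifth day. Animal weight difference (T − C) was also tabulated.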

Mus musculus [2] = experiment: Toxicity in female CDF1 mouse allografted with mouse P388 cells assessed as animal survival at 200 mg/kg, ip administered daily for 9 days as Klucel suspension starting 24 hrs after tumor inoculation; format: organism-based; parameters: dose 200 mg/kg, route intraperitoneal; details: in vivo
How it was run: (§1)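 P-388 leukemia ascitic fluid inoculated ip. Compound given ip as a suspension in Klucel (hydroxypropylcellulose), once daily for nine doses beginning 24 h post-inoculation. Acute toxicity assessed as toxicity-day survivors per group. Survival was followed up to 30 days, with 30-day survival counted as "cure". Follows NCI screening protocols.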

L1210 [3] = experiment: Antileukemic activity against mouse L1210 cells allografted in female BDF1 mouse assessed as change in body weight at 200 mg/kg, ip administered daily for 9 days as Klucel suspension starting 24 hrs after tumor inoculation; format: functional; details: route intraperitoneal
How it was run: (§2)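 Ascitic fluid carrying L1210 cells was inoculated ip. Compound was given ip as a Klucel (hydroxypropylcellulose) suspension in nine daily doses, starting 24 h after inoculation. Body-weight difference (treated minus control) was recorded on day 5. Survival was scored as %T/C of mean survival time.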

[4] = Cytotoxicity against human 9KB cells treated as ethanol solution; format: functional; details: read-out: ED50 (the source's name)
How it was run: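 Compound applied as an ethanol solution; activity read out as ED50 under the general screening protocol.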

Mus musculus [5] = experiment: Toxicity in female BDF1 mouse allografted with mouse L1210 cells assessed as animal survival at 200 mg/kg, ip administered daily for 9 days as Klucel suspension starting 24 hrs after tumor inoculation measured on fifth day; format: organism-based; parameters: dose 200 mg/kg, route intraperitoneal; details: in vivo
How it was run: (§3)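 L1210 leukemia passaged as ascitic fluid and inoculated ip. Test agent given ip as a Klucel (hydroxypropylcellulose) suspension, nine daily doses starting 24 h after tumor inoculation. Acute toxicity read as toxicity-day survivors per group (out of 6), recorded on day 5. Animal weight difference T − C was also recorded. Follows NCI screening protocols.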

Mus musculus [6] = experiment: Toxicity in female CDF1 mouse allografted with mouse P388 cells assessed as animal survival at 100 mg/kg, ip administered daily for 9 days as Klucel suspension starting 24 hrs after tumor inoculation; format: organism-based; parameters: dose 100 mg/kg, route intraperitoneal; details: in vivo; how it was run: as §1
Mus musculus [7] = experiment: Toxicity in female BDF1 mouse allografted with mouse L1210 cells assessed as animal survival at 50 mg/kg, ip administered daily for 9 days as Klucel suspension starting 24 hrs after tumor inoculation measured on fifth day; format: organism-based; parameters: dose 50 mg/kg, route intraperitoneal; details: in vivo; how it was run: as §3
L1210 [8] = experiment: Antileukemic activity against mouse L1210 cells allografted in female BDF1 mouse assessed as change in body weight at 100 mg/kg, ip administered daily for 9 days as Klucel suspension starting 24 hrs after tumor inoculation; format: functional; details: route intraperitoneal; how it was run: as §2
P388 [9] = experiment: Antitumor activity against mouse P388 cells allografted in female CDF1 mouse assessed as change in body weight at 100 mg/kg, ip administered daily for 9 days as Klucel suspension starting 24 hrs after tumor inoculation; format: functional; details: route intraperitoneal
How it was run: (§4)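 Ascitic fluid carrying P388 cells was inoculated ip. Compound was given ip in nine daily doses, starting 24 h after inoculation, in Klucel (hydroxypropylcellulose) suspension or in saline with Tween-80. Body-weight difference (treated minus control) was recorded on day 5. Survival was scored as %T/C of median survival time, and 30-day survival counted as cure.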

P388 [10] = experiment: Antitumor activity against mouse P388 cells allografted in female CDF1 mouse assessed as disease cures by measuring 30-days host survival at 200 mg/kg, ip administered daily for 9 days as Klucel suspension starting 24 hrs after tumor inoculation relative to control; format: functional; details: route intraperitoneal
How it was run: (§5)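 P388 leukemia given as an ascitic fluid cell inoculum, ip, to mice of the strain and sex in each line. Nine daily ip doses were given in a Klucel (hydroxypropylcellulose) suspension, starting 24 h after inoculation. Read-out is median survival time as %T/C, with >125 taken as significant; a "cure" means 30-day survival.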

P388 [11] = experiment: Antitumor activity against mouse P388 cells allografted in female CDF1 mouse assessed as change in body weight at 200 mg/kg, ip administered daily for 9 days as Klucel suspension starting 24 hrs after tumor inoculation; format: functional; details: route intraperitoneal; how it was run: as §4
L1210 [12] = experiment: Antileukemic activity against mouse L1210 cells allografted in female BDF1 mouse assessed as host mean survival time at 200 mg/kg, ip administered daily for 9 days as Klucel suspension starting 24 hrs after tumor inoculation relative to control; format: functional; details: route intraperitoneal
How it was run: (§6)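 L1210 leukemia given as an ascitic fluid cell inoculum, ip, to mice of the strain and sex in each line. Test material was given ip for nine daily doses starting 24 h after inoculation, in a Klucel (hydroxypropylcellulose) suspension. Read-out is mean survival time as %T/C versus controls, with >125 taken as significant.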

L1210 [13] = experiment: Antileukemic activity against mouse L1210 cells allografted in female BDF1 mouse assessed as host mean survival time at 100 mg/kg, ip administered daily for 9 days as Klucel suspension starting 24 hrs after tumor inoculation relative to control; format: functional; details: route intraperitoneal; how it was run: as §6
P388 [14] = experiment: Antitumor activity against mouse P388 cells allografted in female CDF1 mouse assessed as disease cures by measuring 30-days host survival at 100 mg/kg, ip administered daily for 9 days as Klucel suspension starting 24 hrs after tumor inoculation relative to control; format: functional; details: route intraperitoneal; how it was run: as §5
L1210 [15] = experiment: Antileukemic activity against mouse L1210 cells allografted in female BDF1 mouse assessed as host mean survival time at 50 mg/kg, ip administered daily for 9 days as Klucel suspension starting 24 hrs after tumor inoculation relative to control; format: functional; details: route intraperitoneal; how it was run: as §6
P388 [16] = experiment: Antitumor activity against mouse P388 cells allografted in female CDF1 mouse assessed as disease cures by measuring 30-days host survival at 50 mg/kg, ip administered daily for 9 days as Klucel suspension starting 24 hrs after tumor inoculation relative to control; format: functional; details: route intraperitoneal; how it was run: as §5
L1210 [17] = experiment: Antileukemic activity against mouse L1210 cells allografted in female BDF1 mouse assessed as change in body weight at 50 mg/kg, ip administered daily for 9 days as Klucel suspension starting 24 hrs after tumor inoculation; format: functional; details: route intraperitoneal; how it was run: as §2
Mus musculus [18] = experiment: Toxicity in female CDF1 mouse allografted with mouse P388 cells assessed as animal survival at 50 mg/kg, ip administered daily for 9 days as Klucel suspension starting 24 hrs after tumor inoculation; format: organism-based; parameters: dose 50 mg/kg, route intraperitoneal; details: in vivo; how it was run: as §1
P388 [19] = experiment: Antitumor activity against mouse P388 cells allografted in female CDF1 mouse assessed as change in body weight at 50 mg/kg, ip administered daily for 9 days as Klucel suspension starting 24 hrs after tumor inoculation; format: functional; details: route intraperitoneal; how it was run: as §4
P388 [20] = experiment: Antitumor activity against mouse P388 cells allografted in female BDF1 mouse assessed as disease cures by measuring 30-days host survival at 12.5 mg/kg, ip administered daily for 9 days as Klucel suspension starting 24 hrs after tumor inoculation relative to control; format: functional; details: route intraperitoneal; how it was run: as §5
P388 [21] = experiment: Antitumor activity against mouse P388 cells allografted in female BDF1 mouse assessed as change in body weight at 12.5 mg/kg, ip administered daily for 9 days as Klucel suspension starting 24 hrs after tumor inoculation; format: functional; details: route intraperitoneal; how it was run: as §4
Mus musculus [22] = experiment: Toxicity in female BDF1 mouse allografted with mouse P388 cells assessed as animal survival at 25 mg/kg, ip administered daily for 9 days as Klucel suspension starting 24 hrs after tumor inoculation; format: organism-based; parameters: dose 25 mg/kg, route intraperitoneal; details: in vivo; how it was run: as §1
P388 [23] = experiment: Antitumor activity against mouse P388 cells allografted in female BDF1 mouse assessed as disease cures by measuring 30-days host survival at 25 mg/kg, ip administered daily for 9 days as Klucel suspension starting 24 hrs after tumor inoculation relative to control; format: functional; details: route intraperitoneal; how it was run: as §5
Mus musculus [24] = experiment: Toxicity in female BDF1 mouse allografted with mouse P388 cells assessed as animal survival at 12.5 mg/kg, ip administered daily for 9 days as Klucel suspension starting 24 hrs after tumor inoculation; format: organism-based; parameters: dose 12.5 mg/kg, route intraperitoneal; details: in vivo; how it was run: as §1
P388 [25] = experiment: Antitumor activity against mouse P388 cells allografted in female BDF1 mouse assessed as change in body weight at 25 mg/kg, ip administered daily for 9 days as Klucel suspension starting 24 hrs after tumor inoculation; format: functional; details: route intraperitoneal; how it was run: as §4

Row | Compound | Activity (Mus musculus [1]) | Activity (Mus musculus [2]) | Activity (L1210 [3]) [g] | EC50 [4] [µg/mL] | Activity (Mus musculus [5]) | Activity (Mus musculus [6]) | Activity (Mus musculus [7]) | Activity (L1210 [8]) [g] | Activity (P388 [9]) [g] | T/C (P388 [10]) [%] | Activity (P388 [11]) [g] | T/C (L1210 [12]) [%] | T/C (L1210 [13]) [%] | T/C (P388 [14]) [%] | T/C (L1210 [15]) [%] | T/C (P388 [16]) [%] | Activity (L1210 [17]) [g] | Activity (Mus musculus [18]) | Activity (P388 [19]) [g] | other results
1 | CC(=O)OCc1c(COC(C)=O)c(C(F)(F)F)n2c1CCC2 | Non-toxic | Non-toxic | -0.8 | 2.4 (≈ 7.52 µM) | Non-toxic | Non-toxic | Non-toxic | -0.6 | 1.8 | 104 | 1.1 | 98 | 100 | 93 | 107 | 90 | -1 | Non-toxic | 2.1 | –
2 | CNC(=O)OCc1c(COC(=O)NC)c(C(F)(F)F)n2c1CCC2 | Non-toxic | – | -0.2 | 2.5 (≈ 7.16 µM) | Non-toxic | Non-toxic | Non-toxic | -0.8 | -0.4 | 82 | -1.5 | 98 | 100 | 116 | 104 | 117 | -0.1 | Non-toxic | 1.4 | –
3 | CC(=O)OCc1c(COC(C)=O)c(-c2ccc(Cl)c(Cl)c2)n2c1CCC2 | Non-toxic | Non-toxic | -3.3 | > 100 | Non-toxic | Non-toxic | Non-toxic | -2.2 | -1 | 127 | -3 | 100 | 104 | 122 | 100 | 141 | -1.1 | Non-toxic | -0.7 | T/C (P388 [20]): 114%; Activity (P388 [21]): 1.2 g; Activity (Mus musculus [22]): Non-toxic; T/C (P388 [23]): 125%; Activity (Mus musculus [24]): Non-toxic; Activity (P388 [25]): 1.2 g

— ChEMBL document CHEMBL3244396, “Synthesis and antileukemic activity of 5-substituted 2,3-dihydro-6,7-bis(hydroxymethyl)-1H-pyrrolizine diesters” (J Med Chem, 1977)
